These results are taken from ChEMBL document CHEMBL1148831, “1,3-disubstituted ureas functionalized with ether groups are potent inhibitors of the soluble epoxide hydrolase with improved pharmacokinetic properties” (J Med Chem, 2007).

The nature of data set [1]: Elimination half life in dog at 0.3 mg/kg, po. Type of data set: ADME, organism-based, Canis lupus familiaris. Details: dose 0.3 mg/kg, route oral. The note with it: in vivo. In outline:
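Oral gavage at 0.3 mg/kg in 3 ml tristerate at body temperature. Plasma assayed by LC/MS/MS. t1/2 from noncompartmental fit, minutes, at least three animals.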

A short description of data set [2]: Partition coefficient, log P of the compound. Type of data set: physicochemical. The note with it: octanol/water.
Data set [3] in a line: Elimination half life in rat at 5 mg/kg, po. Type of data set: ADME, organism-based. On the set-up: dose 5 mg/kg, route oral. The note with it: in vivo. In a few lines: (§1)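 Rodents dosed by oral gavage at 5 mg/kg in oleic oil solution (0.1 mL mice, 1 mL rats). Whole blood (10 μL) sampled at 0, 0.5, 1, 2, 4, 6, 8 and 24 h and analysed by LC/MS/MS. Elimination t1/2 (min) from noncompartmental fit of concentration-time data, averaged over at least three animals.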

The nature of data set [4]: Stability in human liver S9 fraction at 100 uM after 1 hr. The note with it: read-out: Stability. Type of data set: ADME, subcellular. In outline: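 Human liver microsomes (0.125 mg protein) or S9 (0.056 mg) in 0.1 M sodium phosphate pH 7.4, preincubated 5 min at 37°C. Compound added from 100 μM stock (final 1.0 μM). Started with NADPH-generating system (NADP, glucose 6-phosphate, G6PDH, MgCl₂), shaken 60 min at 37°C, stopped with cold ethanol with internal standard. Percent remaining vs 0-min ethanol-quenched control.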

Data set [5] in a line: Stability in human liver microsomes at 100 uM after 1 hr. Type of data set: ADME, Microsome. Conditions: read-out: Stability. A general note: Microsomes from liver hold many membrane-bound enzymes, among them those of drug oxidation.
The nature of data set [6]: Elimination half life in mouse at 5 mg/kg, po. Type of data set: ADME, organism-based. On the set-up: dose 5 mg/kg, route oral. Conditions: in vivo. In a few lines:
as §1

Where only a bound is given, the exact number is not on record here.

On to `CCOCCOCCOc1ccc(NC(=O)NC23CC4CC(CC(C4)C2)C3)cc1`, for which the half-life (as a rule, the time in which the quantity being followed falls by half) in data set [1] stood at 5.33 h; in data set [3], 9.67 h. Besides, the logP (as a rule, a log measure of how a compound divides between an organic and an aqueous phase) in data set [2] turned out to be 3.9. Moreover, the remaining at 1 h, 100 µM in data set [4] came out at 70%.
With `CS(=O)(=O)NCCCCCOCCCCCNC(=O)NC12CC3CC(CC(C3)C1)C2`, the remaining at 1 h, 100 µM in data set [5] came to 59%.
With `O=C(NCCCCCOCCCN1CCOCC1)NC12CC3CC(CC(C3)C1)C2`, the half-life in data set [1] came out at 1.5 h; in data set [3], 3.33 h; in data set [6], 0.25 h. This compound also showed a logP in data set [2] of 2.4. Besides, the remaining at 1 h, 100 µM in data set [5] came out at 89%; in data set [4] it was 34%.
Consider `CCOCCOCCOCCCCCNC(=O)NC12CC3CC(CC(C3)C1)C2`, for which the half-life in data set [1] worked out at 3 h; in data set [3], 0.65 h. In data set [2], this compound had a logP of 3.6. The values for the remaining at 1 h, 100 µM in data set [5] and in data set [4] were 30% and 11%, respectively.
As for `CCCC(C)COCCCCCNC(=O)NC12CC3CC(CC(C3)C1)C2` (stereo unspecified), the remaining at 1 h, 100 µM in data set [5] is 12%.
As for `O=C(NCCCCCOCCOCCOCC(F)(F)F)NC12CC3CC(CC(C3)C1)C2`, the results for the remaining at 1 h, 100 µM in data set [5] and in data set [4] were 39% and 1.1%, respectively.
For the compound `O=C(Nc1ccc(OCCCN2CCOCC2)cc1)NC12CC3CC(CC(C3)C1)C2`, the half-life in data set [1] was found to be 2.17 h. For the same compound, the logP in data set [2] amounted to 2.9. Also, the remaining at 1 h, 100 µM was found to be 93% in data set [5] and 97% in data set [4].
With `CCCOCCCOCCCCCNC(=O)NC12CC3CC(CC(C3)C1)C2`, in data set [5], the remaining at 1 h, 100 µM came out at 6.8%.
For the compound `COCCOCCOCCOCCCCCNC(=O)NC12CC3CC(CC(C3)C1)C2`, the results for the remaining at 1 h, 100 µM in data set [5] and in data set [4] were 54% and 14%, respectively.
Take `CCCCCOC1CCC(NC(=O)NC23CC4CC(CC(C4)C2)C3)CC1` (stereo unspecified): the values for the half-life in data set [1], in data set [3] and in data set [6] were 2 h, 2 h and 2.83 h, respectively. The logP in data set [2] is above 5. Further, the remaining at 1 h, 100 µM in data set [5] came out at 22%.
For the compound `CCCCOCCCCCNC(=O)NC12CC3CC(CC(C3)C1)C2`, the half-life in data set [1] was 2.17 h. The compound also yielded a logP in data set [2] of 5. In data set [5], the remaining at 1 h, 100 µM stood at 25%.
With `CCOCCOCCOCCCCCCC(=O)NC12CC3CC(CC(C3)C1)C2`, the remaining at 1 h, 100 µM in data set [5] is 32%; in data set [4], 5%.
In the case of `CCCCC(C)OCCCCCNC(=O)NC12CC3CC(CC(C3)C1)C2` (stereo unspecified), the remaining at 1 h, 100 µM in data set [5] was determined as 12%.
With `CCOCCOCCOc1cccc(NC(=O)NC23CC4CC(CC(C4)C2)C3)c1`, the figures for the remaining at 1 h, 100 µM in data set [5] and in data set [4] were 56% and 9%, respectively.
As for `CCOCCOCCOCCCCCNC(=O)CC12CC3CC(CC(C3)C1)C2`, the remaining at 1 h, 100 µM in data set [5] was found to be 5%.
Consider `O=C(NC1CCC(OCCCN2CCOCC2)CC1)NC12CC3CC(CC(C3)C1)C2` (stereo unspecified), for which the half-life was 2.17 h in data set [1], 1.83 h in data set [3] and 1.33 h in data set [6]. The compound further returned a logP in data set [2] of 2.2. In addition, the remaining at 1 h, 100 µM in data set [5] is 92%; in data set [4], 81%.
As for `CS(=O)(=O)NCCOCCOCCCCCNC(=O)NC12CC3CC(CC(C3)C1)C2`, the remaining at 1 h, 100 µM in data set [5] turned out to be 42%; in data set [4], 12%.
For `CCOCCOCCOC1CCC(NC(=O)NC23CC4CC(CC(C4)C2)C3)CC1` (stereo unspecified), the figures for the half-life in data set [1], in data set [3] and in data set [6] were 1.5 h, 2.5 h and 2.67 h, respectively. For the same compound, the logP in data set [2] turned out to be 2.9. Further, the figures for the remaining at 1 h, 100 µM in data set [5] and in data set [4] were 91% and 79%, respectively.
Take `CCCOCCCCOCCCCCNC(=O)NC12CC3CC(CC(C3)C1)C2`: the remaining at 1 h, 100 µM in data set [5] was 7.5%.
Take `CCc1ccc(OCCOCCOCCCCCNC(=O)NC23CC4CC(CC(C4)C2)C3)cc1`: the remaining at 1 h, 100 µM in data set [5] came out at 21%.
